The species entered for data set [1] is Homo sapiens. The experiment in a line: Irreversible inhibition of human GGT using gamma-Glu-AMC as substrate assessed as association rate constant by […] analysis. The procedure, abridged: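 The enzyme source was a commercial human GGT preparation carrying bovine serum albumin as stabilizer (GGT <1% of protein). Hydrolytic activity was followed with γ-Glu-AMC as substrate. Irreversible inactivation was expressed as kon, the second-order rate constant for the inhibitor–enzyme reaction.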

Data set [2] in a line: Hydrolytic stability of the compound in D2O assessed as formation of monomethyl phosphonate and phenol at 23 degC after 28 days by 31P NMR spectroscopy. The format is physicochemical. The settings on record: 672 h.
Data set [3] has as its system Escherichia coli K-12. The data set can be described thus: Irreversible inhibition of Escherichia coli K-12 SH642 GGT using gamma-Glu-AMC as substrate assessed as association rate constant by […] analysis. A digest of the protocol: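 GGT was purified from the periplasmic fraction of recombinant E. coli K-12 SH642. Hydrolytic activity was followed with γ-Glu-AMC as substrate. Irreversible inactivation was expressed as kon, the second-order rate constant for the inhibitor–enzyme reaction.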

The subject of data set [4] is Escherichia coli. The experiment in a line: Inhibition of glutaminase activity of Escherichia coli asparagine synthetase B at 0.1 mM using L-glutamine as substrate after 30 to 120 mins in presence of L-glutamate dehydrogenase and NAD+. The procedure, abridged: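 Enzyme (60 µg) preincubated at 30 °C with inhibitor in 100 mM Tris-HCl pH 7.5, 8 mM MgCl2, 100 mM NaCl, 0.5 mM DTT. Aliquots taken at 30 and 120 min. Glutaminase reaction: 100 mM EPPS pH 8, 20 mM L-Gln, 37 °C for 10 min, then TCA quench. Glutamate read as NADH via glutamate dehydrogenase in glycine–hydrazine pH 9 with ADP and NAD+.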

The subject of data set [5] is Salmonella typhimurium. The experiment in a line: Genotoxicity in Salmonella typhimurium TA98 assessed as number of revertant colonies per plate at 1 ug/plate after 20 mins in absence of S9 fraction by Ames test (reference value: 21). The class given is toxicity, organism-based. The settings on record: salmonella enterica subsp. enterica serovar typhimurium.
Data set [6] can be described thus: Hydrolytic stability of the compound in D2O assessed as formation of monomethyl phosphonate and phenol at 23 degC up to 28 days by 31P NMR spectroscopy. The format is physicochemical. The settings on record: 672 h.
Data set [7] can be described thus: Cytotoxicity against CHL cells assessed as number of cells with numerical aberrations at 20 ug/ml preincubated for 6 hrs followed by 18 hrs incubation in fresh medium in presence of S9 fraction by Giemsa staining-based microscopic analysis relative to control. The format is toxicity, cell-based, Cricetulus griseus. To be noted: chinese hamster.
Data set [8] in a line: Cytotoxicity against CHL cells assessed as structural aberrations at 20 ug/ml preincubated for 6 hrs followed by 18 hrs incubation in fresh medium in presence of S9 fraction by Giemsa-staining-based microscopic analysis. To be noted: chinese hamster. The format is toxicity, cell-based, Cricetulus griseus.
Data set [9] in a line: Cytotoxicity against CHL cells assessed as chromatid gap at 20 ug/ml preincubated for 6 hrs followed by 18 hrs incubation in fresh medium in presence of S9 fraction by Giemsa-staining-based microscopic analysis. The class given is toxicity, cell-based, Cricetulus griseus. The settings on record: chinese hamster.
Data set [10] in a line: Cytotoxicity against CHL cells assessed as number of cells with numerical aberrations at 0.05 ug/ml preincubated for 6 hrs followed by 18 hrs incubation in fresh medium in absence of S9 fraction by Giemsa-staining-based microscopic analysis relative to control. The format is toxicity, cell-based, Cricetulus griseus. To be noted: chinese hamster.
Data set [11] can be described thus: Cytotoxicity against CHL cells assessed as chromatid gap at 0.05 ug/ml after 24 hrs by Giemsa-staining-based microscopic analysis. The format is toxicity, cell-based, Cricetulus griseus. The settings on record: chinese hamster.
Data set [12] can be described thus: Cytotoxicity against CHL cells assessed as chromatid gap at 0.05 ug/ml preincubated for 6 hrs followed by 18 hrs incubation in fresh medium in absence of S9 fraction by Giemsa-staining-based microscopic analysis. The settings on record: chinese hamster. The class given is toxicity, cell-based, Cricetulus griseus.
The nature of data set [13]: Cytotoxicity against CHL cells assessed as structural aberrations at 0.05 ug/ml preincubated for 6 hrs followed by 18 hrs incubation in fresh medium in absence of S9 fraction by Giemsa-staining-based microscopic analysis. The class given is toxicity, cell-based, Cricetulus griseus. The settings on record: chinese hamster.
Data set [14] can be described thus: Cytotoxicity against CHL cells assessed as structural aberrations at 0.05 ug/ml after 24 hrs by Giemsa-staining-based microscopic analysis. The class given is toxicity, cell-based, Cricetulus griseus. The settings on record: chinese hamster.
The nature of data set [15]: Cytotoxicity against CHL cells assessed as number of cells with numerical aberrations at 0.05 ug/ml after 24 hrs by Giemsa staining-based microscopic analysis relative to control. The class given is toxicity, cell-based, Cricetulus griseus. The settings on record: chinese hamster.
The subject of data set [16] is Salmonella typhimurium. The data set can be described thus: Genotoxicity in Salmonella typhimurium TA1537 assessed as number of revertant colonies per plate at 80 ug/plate after 20 mins in absence of S9 fraction by Ames test (reference value: 9). The class given is toxicity, organism-based. The settings on record: salmonella enterica subsp. enterica serovar typhimurium.

In data set [17] the test system is Escherichia coli. The experiment in a line: Genotoxicity in Escherichia coli WP2uvrA assessed as number of revertant colonies per plate at 10 ug/plate after 20 mins in presence of S9 fraction by Ames test (reference value: 26). The settings on record: s9, 20 min. The format is toxicity.
Data set [18] has as its system Salmonella typhimurium. The experiment in a line: Genotoxicity in Salmonella typhimurium TA98 assessed as number of revertant colonies per plate at 0.5 ug/plate after 20 mins in presence of S9 fraction by Ames test (reference value: 26). To be noted: salmonella enterica subsp. enterica serovar typhimurium. The class given is toxicity, organism-based.
The test system of data set [19] is Salmonella typhimurium. The data set can be described thus: Genotoxicity in Salmonella typhimurium TA1535 assessed as number of revertant colonies per plate at 2 ug/plate after 20 mins in presence of S9 fraction by Ames test (reference value: 13). To be noted: salmonella enterica subsp. enterica serovar typhimurium. The class given is toxicity, organism-based.

The subject of data set [20] is Salmonella typhimurium. The data set can be described thus: Genotoxicity in Salmonella typhimurium TA100 assessed as number of revertant colonies per plate at 1 ug/plate after 20 mins in presence of S9 fraction by Ames test (reference value: 142). The class given is toxicity, organism-based. To be noted: salmonella enterica subsp. enterica serovar typhimurium.
For data set [21], the system named is Salmonella typhimurium. The data set can be described thus: Genotoxicity in Salmonella typhimurium TA1537 assessed as number of revertant colonies per plate at 2 ug/plate after 20 mins in presence of S9 fraction by Ames test (reference value: 15). The class given is toxicity, organism-based. To be noted: salmonella enterica subsp. enterica serovar typhimurium.

Calls of active or inactive are those of the source. No cut-off for these calls is given here.

With `COP(=O)(CCC(N)C(=O)O)Oc1cccc([N+](=O)[O-])c1` (mixture of isomers), the K in data set [1] was 49 M⁻¹ s⁻¹; in [3], 5100 M⁻¹ s⁻¹. The Stability entry in data set [2] is recorded as “Unstable”.
As to `COP(=O)(CCC(N)C(=O)O)Oc1cccc(CC(N)=O)c1` (mixture of isomers), the values for the K in [1] and in [3] were 1.9 M⁻¹ s⁻¹ and 400 M⁻¹ s⁻¹, respectively.
For `N[C@H](C(=O)O)[C@@H]1CC(Cl)=NO1`, the inhibition result in data set [4] was “Active”.
As for `O=[N+]([O-])c1ccc2c(c1)Cc1ccccc1-2` [2-NITROFLUORENE], in data set [5], the Activity is on record as 442.
Turning to `COP(=O)(CCC(N)C(=O)O)Oc1ccccc1` (stereo not drawn), the K in data set [1] came to 0.4 M⁻¹ s⁻¹; in [3] it was 120 M⁻¹ s⁻¹.
With `COP(=O)(CCC(N)C(=O)O)Oc1ccc(CC(=O)O)cc1` (stereo not drawn), the K in [1] amounted to 0.33 M⁻¹ s⁻¹; in data set [3], 210 M⁻¹ s⁻¹. In addition, the Stability entry in [6] was “Stable”.
For the compound `COP(=O)(CCC(N)C(=O)O)Oc1ccc(C(=O)O)cc1` (mixture of isomers), the K in data set [1] amounted to 5.2 M⁻¹ s⁻¹; in [3], 3200 M⁻¹ s⁻¹.
In the same order, the values of `CCOC(=O)Cc1cccc(OP(=O)(CCC(N)C(=O)O)OC)c1` (mixture of isomers) are 1.2 M⁻¹ s⁻¹ and 120 M⁻¹ s⁻¹.
`c1ccc2c(c1)cc1ccc3cccc4ccc2c1c34` [BENZO[DEF]CHRYSENE]: the values for the Activity in data set [7], in [8] and in [9] were 1%, 46% and 6%, respectively.
For `COP(=O)(CCC(N)C(=O)O)Oc1cccc(C(=O)O)c1` (mixture of isomers), the K in [1] was determined as 1.6 M⁻¹ s⁻¹; in data set [3] it was 450 M⁻¹ s⁻¹.
In the same order, the values of `COP(=O)(CCC(N)C(=O)O)Oc1cccc(CCC(=O)O)c1` (mixture of isomers) are 7.7 M⁻¹ s⁻¹ and 71 M⁻¹ s⁻¹.
For `NC(CCP(=O)(Oc1ccccc1)Oc1ccccc1)C(=O)O` (racemic), in that order: 0.41 M⁻¹ s⁻¹ and 27.8 M⁻¹ s⁻¹.
As for `NC(CCP(=O)(Oc1ccccc1)Oc1cccc(CC(=O)O)c1)C(=O)O` (mixture of isomers), the K in data set [1] turned out to be 40 M⁻¹ s⁻¹.
As for `CO[C@@]12[C@H](COC(N)=O)C3=C(C(=O)C(C)=C(N)C3=O)N1C[C@@H]1N[C@@H]12` [MITOMYCIN], the Activity in data set [10] came to 2%; in [11], 0%; in data set [12] it was 3%; in data set [13], 40%; in data set [14], 40%; in [15], 0%.
As to `Nc1c2ccccc2nc2ccccc12` [AMINACRINE], the Activity in [16] turned out to be 320.
`Nc1ccc2cc3ccccc3cc2c1` [2-AMINOANTHRACENE]: the Activity came to 495 in [17]; 421 in data set [18]; 299 in data set [19]; 694 in data set [20]; 154 in data set [21].

For the origin of these results see ChEMBL document CHEMBL3856258, “Phosphonate-based irreversible inhibitors of human γ-glutamyl transpeptidase (GGT). GGsTop is a non-toxic and highly selective inhibitor with critical electrostatic interaction with an active-site residue Lys562 for enhanced inhibitory activity” (Bioorg Med Chem, 2016).
